Sequences and labels used below:
B1: tRNA (parent)
chain: GUUCCGUUGGCGUAAUGGUAACGCGUCUCCCUCCUAAGGAGAAGACUGCGGGUUCGAGUCCCGUACGGAACG

This sample holds only a part of the variants without activity. Where only a bound is given, the exact number is not on record here.

Variants of B1 are the subject of the data set. As to the kind of experiment: yeast fitness relative to wild type (ratio to wild type); higher = fitter; tRNA-Arg(CCU), competitive growth, 37 C, YPD. The method in brief: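 Start and end populations of a pooled competition were compared by 100-nucleotide paired-end sequencing of gene amplicons. The Saccharomyces cerevisiae strains carried tRNA-Arg(CCU) gene variants at the native genomic locus, synthesised with a 3% per-site mutation rate at 69 sites, and competed in YPD at 37°C for 24 hours in six parallel replicates. Darwinian fitness relative to wild type was based on the change in genotype frequencies. Genotypes required ≥ 100 starting reads, and estimates < 0.5 were set to 0.5.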
Turning to GUUCCGUUGGCGUAAUGGUAACGCGUCUCCCUCCUAGGGAGAAGACUGCGGGUUCGAGUCCCGUACGGACCG, the yeast fitness was determined as 0.76.
Under GUUCCGUUGGCGUAAUGGUAACGCGUCUCCCUCCUACCGAGAAGACUGCGGGUUCGAGUCCCGUACGGAACG stands 0.502; under GUUCCGUUGGCGUAAUGGUAACGCGUCUCCCUCCUAGGGAGAAGAAUGCGGGUUCGAGUCCCGUACGGAACG, 0.774; under GUUCCGUUGGCGUAAUGGUAACGCGUCUCCCUCCUACGGAGAAGAUUGCGGGUUCGAGUCCCGUACGGUACG, 0.7.
To GUUCCGUUGGCGUAAUGGUAACGCGUCUCCCUCCUACGGAGAAGACUGCGGGUUCGAGUGCGGUACGGAACG belongs not above 0.5.
Under GUUCCGUUGGCGUAAUGGUAACGCGUCUCCCUCCUACGGAGAAGACUGCGGGUUCGAGUCCCCUAUGGAACG stands not above 0.5.
As for GUUCCGUUGGCGUAAUGGUAACGCGUCUCCCUCCUUAGGAGAAGACUACUGGUUCGUGUCCCGUACGGAACG, the yeast fitness was not above 0.5.
Under GUUCCGUUGGCGUAAUGGUAACGCGUCUCCCUCCUAGGGAGAAAACUGCGGGUUCGAGUCCCGUACGGACCG stands 0.859; under GUUCCGUUGGCGUAAUGGUAACGCGUCUCCCUCCUUAGGAGAAGACUGCGGGUUCGAGUCCCGUUCGGAACG, 0.597.
To GUUCCGUUGGCGUAAUGGUAACGCGUCUCCCUCCUUAGGAGAAGACUGCGGGUUCGAGUCCCGUCCGGAACG belongs 0.596; to GUUCCGUUGGCGUAAUGGUAACGCGUCUCCCUCCUAGGGAGAAGACUGCGGGUUCGAGUCCCGUAUGGUACG, 0.674.
Under GUUCCGUUGGCGUAAUGGUAACGCGUCUCCCUCCUACGGAGUAGACUGAGGGUUCGAGUCCCGUACGGAACG stands not above 0.5; under GUUCCGUUGGCGUAAUGGUAACGCGUCUCCCUCCUUAGGAGAAGACUGCGGGUUGGAGUCCCGGACGGAACG, not above 0.5; under GUUCCGUUGGCGUAAUGGUAACGCGUCUCCCUCCUUAGGAGUAGACUGCGGGUUCGAGUCCCGUACGGAACG, 0.71.
Regarding GUUCCGUUGGCGUAAUGGUAACGCGUCUCCCUCCUAGCGAGAAGACUGCGGAUUCGAGUCUCGUACGGAACG, the yeast fitness is 0.653.
Under GUUCCGUUGGCGUAAUGGUAACGCGUCUCCCUCCUACGGCCAAGACUGCGGGUUCGAGUCCCGUACGGAACG stands 0.579; under GUUCCGUUGGCGUAAUGGUAACGCGUCUCCCUCCUAGGGAGAAGACUGCGCGUUCGAGUCCCGUACGGAACG, 0.601.
Under GUUCCGUUGGCGUAAUGGUAACGCGUCUCCCUCCUACGGAGACGACUGCGGGUUCGAGUCCUGUACGGAACG stands 0.882; under GUUCCGUUGGCGUAAUGGUAACGCGUCUCCCUCCUUAGGAGAAGACUGCGGGUUCGAGUUCCGUACGGAACG, 0.566.
To GUUCCGUUGGCGUAAUGGUAACGCGUCUCCCUCCUUAGGUGAAGACUGCGGGUUCGUGUCCCAUACGGAACG belongs not above 0.5.
Consider GUUCCGUUGGCGUAAUGGUAACGCGUCUCCCUCCUAGGGAGAAGACUGCGGGUUCGAGUCCUGUACGGAACG, for which the yeast fitness was 0.864.
Under GUUCCGUUGGCGUAAUGGUAACGCGUCUCCCUCCUACGGAGAAGACUGCGGGUUCGAGUCCCGUUCGGAACG stands 0.866; under GUUCCGUUGGCGUAAUGGUAACGCGUCUCCCUCCUACGGAGCAGACUGCGGGUUUGAGUCCCGUACGGAACG, 0.597; under GUUCCGUUGGCGUAAUGGUAACGCGUCUCCCUCCUACGGAGCAGACUGCGGGUUCGAGUCCCGUAUGGAACG, 0.712.
Take GUUCCGUUGGCGUAAUGGUAACGCGUCUCCCUCCUACGGUGAAGACUGCGAGUUCGAGUCCCGUACGGAACG: the yeast fitness was determined as 0.538.
To GUUCCGUUGGCGUAAUGGUAACGCGUCUCCCUCCUACGGAGACGCCUGCGGGUUCGAGUCCCGUACGGAACG belongs not above 0.5; to GUUCCGUUGGCGUAAUGGUAACGCGUCUCCCUCCUUACGAGAGGACUGCGGGUUCGAGUCCCGUACGCAACG, not above 0.5.
Regarding GUUCCGUUGGCGUAAUGGUAACGCGUCUCCCUCCUGAGGAGAAGACUGCGGGUUCGAGUCCCGGAAGGAACG, the yeast fitness is not above 0.5.
Under GUUCCGUUGGCGUAAUGGUAACGCGUCUCCCUCCUACGGAGUAGACUGCGGGUUCGAGUCCCGUACGGAACG stands 0.809.
To GUUCCGUUGGCGUAAUGGUAACGCGUCUCCCUCCUAGGGAGAACACUGCGGGUUCGUGUCCCGUACGCAACG belongs 0.512; to GUUCCGUUGGCGUAAUGGUAACGCGUCUCCCUCCUAGGGAGAACCCUGCAGGUUGGAGUCCCGUAAGGAACG, not above 0.5; to GUUCCGUUGGCGUAAUGGUAACGCGUCUCCCUCCUACGGAGAAGACAGCGGGUUCGAGUCCCGUACGGAACG, 0.674.
To GUUCCGUUGGCGUAAUGGUAACGCGUCUCCCUCCUACGGAGAAGACUGCGGGUUCGAGUGCCGUACAGAACG belongs not above 0.5; to GUUCCGUUGGCGUAAUGGUAACGCGUCUCCCUCCUACGGAGAAGACUGCGGGUUCGAGUGCCGUACGGAACG, 0.562; to GUUCCGUUGGCGUAAUGGUAACGCGUCUCCCUCCUUAGGAGAACACUGCGGGUUCGAGUCCCGUACGGAACG, 0.629.
In the case of GUUCCGUUGGCGUAAUGGUAACGCGUCUCCCUCCUUAGGAGAAGACUCCGGGUUCGAGUCCCGUACGGAACG, the yeast fitness came out at 0.648.
To GUUCCGUUGGCGUAAUGGUAACGCGUCUCCCUCCUACGGAGAAGCCUGCGGGUUCGAGUCCCGUACGGAACG belongs 0.758.
Turning to GUUCCGUUGGCGUAAUGGUAACGCGUCUCCCUCCUACGGAGAAGACUGCGGGUUCCAGUCCCGUACGGAACG, the yeast fitness was 0.6.
Under GUUCCGUUGGCGUAAUGGUAACGCGUCUCCCUCCUUAGGAGACGACUGAGGGUUGGAGUCCCGUACGGAACG stands not above 0.5; under GUUCCGUUGGCGUAAUGGUAACGCGUCUCCCUCCUACGGGGAAGACCGCGGGUUCGAGUCCCGUACGGAACG, not above 0.5; under GUUCCGUUGGCGUAAUGGUAACGCGUCUCCCUCCUUAGGAGAAGACUCCGGGUUCGAGUCCCGUAUGGAACG, not above 0.5.
To GUUCCGUUGGCGUAAUGGUAACGCGUCUCCCUCCUUAGGAGAAGUAUGCGGGUUCGAGUCCCGUACGAAACG belongs not above 0.5; to GUUCCGUUGGCGUAAUGGUAACGCGUCUCCCUCCUGAGGAGAAGACUGCGGGUCCGAGUCUCGUAUGGAACG, not above 0.5.
To GUUCCGUUGGCGUAAUGGUAACGCGUCUCCCUCCUUAGGAGAACUCUGCGGGUUCGAGUCCUGUACGAAACG belongs 0.789; to GUUCCGUUGGCGUAAUGGUAACGCGUCUCCCUCCUUAGGAGAAGAGUGCGGGUUCGAGUCCAGUACGGAACG, not above 0.5.
Consider GUUCCGUUGGCGUAAUGGUAACGCGUCUCCCUCCUAGGGAGUAGACUGCGGGUUCGAGUCCCGUCCGGCACG, for which the yeast fitness is not above 0.5.
Under GUUCCGUUGGCGUAAUGGUAACGCGUCUCCCUCCUACGGAGAAGACUGCGGGUUCGAGUCCCGUACGGAGCG stands 0.769; under GUUCCGUUGGCGUAAUGGUAACGCGUCUCCCUCCUUAGGAGCGGACUGCGGGUUCGAGUCCCGCACGGACCG, 0.559; under GUUCCGUUGGCGUAAUGGUAACGCGUCUCCCUCCUAGGGAGUAGACUGCGGGUUCGAGUCCCGUACGGAACG, 0.787.
Under GUUCCGUUGGCGUAAUGGUAACGCGUCUCCCUCCUUAGGGGAAGACUGCGGGUUCGAGUCCCGUACGGAACG stands 0.549; under GUUCCGUUGGCGUAAUGGUAACGCGUCUCCCUCCUUAGGAGAAGACUGCGGGUUCGAGUCCCGUAUGGAACG, 0.686; under GUUCCGUUGGCGUAAUGGUAACGCGUCUCCCUCCUAGGGAGAAGACUGCGGAUUGGAGUCCCGUACGGAACG, 0.516.
For GUUCCGUUGGCGUAAUGGUAACGCGUCUCCCUCCUUGGGAGAAGACUGCCGGUUCGAGUCCCGUACGGAACG, the yeast fitness is not above 0.5.
Under GUUCCGUUGGCGUAAUGGUAACGCGUCUCCCUCCUACGGAGAAGACUGCGGCUUCGAGUCCCGUAGGGAACG stands not above 0.5; under GUUCCGUUGGCGUAAUGGUAACGCGUCUCCCUCCUUAGGAGAAGGCUGCGGGUUCGAGUCCCGUACAGAACG, not above 0.5.
Take GUUCCGUUGGCGUAAUGGUAACGCGUCUCCCUCCUAGGGAGCAGACUGCGGGUUCGAGUCCCGUACGGACCG: the yeast fitness amounted to 0.729.
Under GUUCCGUUGGCGUAAUGGUAACGCGUCUCCCUCCUAGGGCGACGACUGCGGGUUCGAGUCCCGUACUGAACG stands not above 0.5; under GUUCCGUUGGCGUAAUGGUAACGCGUCUCCCUCCUAGGGAGAAGACUGCGGGUUCGAAUCCCGUACGGAACG, 0.976.
As to GUUCCGUUGGCGUAAUGGUAACGCGUCUCCCUCCUUAGGAGAAGACUGCGGGUACGAGUCCCGCACGGUACG, the yeast fitness is not above 0.5.
In the case of GUUCCGUUGGCGUAAUGGUAACGCGUCUCCCUCCUUAGGAGAAGACUGUGGGUUCGAGUCCGGUACGGAACG, the yeast fitness was not above 0.5.
Regarding GUUCCGUUGGCGUAAUGGUAACGCGUCUCCCUCCUUAGGAGAAGUCUGCGGGAUCGAGUCCCGUACGGAACG, the yeast fitness came out at 0.554.
Under GUUCCGUUGGCGUAAUGGUAACGCGUCUCCCUCCUUAGGAGAAGACUUCGGGUUCGAGUCCCGUAAGGAACG stands not above 0.5; under GUUCCGUUGGCGUAAUGGUAACGCGUCUCCCUCCUAGGGAGAAGAUUGCGGGUUCGAGGCCCGUACGGAACG, 0.508; under GUUCCGUUGGCGUAAUGGUAACGCGUCUCCCUCCUACGGAGAAGAGUGCGGGUUCGAGUCCCGUACGGACCG, 0.632.
In the case of GUUCCGUUGGCGUAAUGGUAACGCGUCUCCCUCCUACGGAGAAGACGGCGGGAUCGAGUCCCGUACGGAACG, the yeast fitness came out at 0.535.
Consider GUUCCGUUGGCGUAAUGGUAACGCGUCUCCCUCCUACGGAGAAGACUGCGGGUUGGAGUCCCAUACGGAACG, for which the yeast fitness was not above 0.5.
To GUUCCGUUGGCGUAAUGGUAACGCGUCUCCCUCCUACGGAGAAGACUGCGGGCUCGAGUCCCGAACGGAACG belongs 0.679.
On to GUUCCGUUGGCGUAAUGGUAACGCGUCUCCCUCCUUAGGAGAAGACUGCGGGUUUGAGUCCCGUACGGAACG, for which the yeast fitness stood at 0.658.
Take GUUCCGUUGGCGUAAUGGUAACGCGUCUCCCUCCUUAGGAGAAGACUGCGGGUUCGAAUCCCGUACGGAACG: the yeast fitness was 0.624.
To GUUCCGUUGGCGUAAUGGUAACGCGUCUCCCUCCUUAAGAGAAGACUGCGGGUUCGAGUCCCGUCCGGAACG belongs 0.518.
To GUUCCGUUGGCGUAAUGGUAACGCGUCUCCCUCCUUAGGAGAAGCCUGCGGGUUCGAGUCCCCUACGGAACG belongs 0.614.
Under GUUCCGUUGGCGUAAUGGUAACGCGUCUCCCUCCUACGGAGAAGAUUGCGGGUUCGAGACCCGUACGGAACG stands not above 0.5; under GUUCCGUUGGCGUAAUGGUAACGCGUCUCCCUCCUAGGGAGAAGGCUGCGGGUUCGAGUCCCGUACGGAACG, 0.707.
In the case of GUUCCGUUGGCGUAAUGGUAACGCGUCUCCCUCCUACGGAGAAGACUGUGGGUUCGAGUCCCGUACGGAACG, the yeast fitness is 0.848.
To GUUCCGUUGGCGUAAUGGUAACGCGUCUCCCUCCUUAGGAGAAGACUGCGGGUUUAAGUCCCGUACGGAACG belongs 0.864.

These data come from the RNAGym collection of RNA variant scans (doi:10.1126/science.aae0568).
